In PMC3712287 (Journal of neuroimmunology, 2010):
Entries after “also recorded” stand apart in the source; their conditions may differ. Read-outs that look alike come from different tables or passages of the source.

Assays:
[1] = test system: FcεRI expression by LAD2 mast cells; experiment: FcεRI surface expression by flow cytometry, LAD2 mast cells; format: cell-based, human; conditions: for Effect of antagonist on SP-mediated downregulation of FcεRI: LAD2, antagonist 0.1 μM 30 min pretreatment
[2] = test system: LAD2 mast cells; experiment: Degranulation assay; format: cell-based, human
[3] = test system: LAD2 mast cells; conditions: ref Kulka et al., 2008; cited from earlier work
[4] = test system: FcεRI α, β and γ subunit mRNA in LAD2 mast cells; experiment: Quantitative real-time PCR of FcεRI α, β and γ subunit mRNA; format: cell-based, human; conditions: LAD2, 1 μg/ml SP, after at least 8 h of incubation, vs untreated control, n=3
Summary of the method: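 LAD2 cells received 1 μg/ml SP or PBS for varying times. Total RNA was column-isolated, and 5 μg was reverse-transcribed with random hexamers. Real-time PCR used 50 ng cDNA per reaction, run in triplicate for 40 cycles. Subunit mRNA was normalized to GAPDH and expressed as percent of PBS-treated cells at each time point. n=3.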

[5] = test system: human mast cells
[6] = test system: CysLT production by LAD2 mast cells; experiment: ELISA for CysLT production; format: cell-based, human; conditions: for Effect of SP on CysLT production: LAD2, SP 10 μg/ml, anti-IgE 3 h
[7] = test system: IgE binding by LAD2 mast cells; experiment: Cell surface IgE binding by flow cytometry; format: cell-based, human; conditions: SP 24 h, sensitized with IgE 1-100 ng/ml 30 min, anti-IgE FITC, n=5
Summary of the method: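 LAD2 human mast cells (StemPro-34 SFM, 10 ng/ml SCF) were incubated 24 h with SP, then sensitized for 30 min with IgE at 1-100 ng/ml. Bound IgE was stained with anti-IgE-FITC (5 μg/ml) for 30 min on ice and read by flow cytometry as MFI.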

[8] = test system: mast cell tryptase; experiment: Tryptase activity assay; format: biochemical, human; conditions: supernatants of SP-activated LAD2, BAPNA substrate, n=3
Summary of the method: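 Washed LAD2 cells were left untreated or activated with SP (1 μg/ml) for 3 h. Cell-free supernatants were exposed to SBTI for 30 min, then mixed with 0.8 mM BAPNA solution in 0.1 M Tris/1 M glycerol, pH 7.8, and incubated 4 h at 37 °C. Nitroaniline was read at 410 nm. Activity was expressed relative to supernatants from SP-stimulated cells without inhibitor. n=3.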

With O=C(O)CN(CCN(CC(=O)O)CC(=O)O)CC(=O)O [EDTA] the “Effect on SP-mediated downregulation of FcεRI” value [1] was “blocked the SP-mediated downregulation of FcεRI” and the “Effect on SP-induced degranulation” value [2] was “blocked SP-induced degranulation”.

For Pertussis toxin, the “Effect on SP-mediated downregulation of FcεRI” value ([1]; Pertussis toxin pretreatment 2 h, then 1 μg/ml SP 24 h, n=3) was “selectively blocked SP-mediated downregulation of FcεRI”.

In the case of SP(4–11) [SP(4–11) [D-Pro4 D-Trp7.9]], the “Concentration that blocked the SP-mediated downregulation of FcεRI expression” value ([1]; LAD2, 30 min pretreatment, then 1 μg/ml SP 24 h) is reported as 0.1 µM, the “Effect of antagonist on SP-mediated downregulation of FcεRI” value ([1]; then 1 μg/ml SP 24 h) is reported as “blocked SP-mediated downregulation of FcεRI expression” and the “Concentration at which SP(4–11) abrogated the SP effect on FcεRI expression” value ([1]; discussion statement) is reported as 1 µg/mL.

In the case of spantide I, the “Effect of antagonist on SP-mediated downregulation of FcεRI” value ([1]; then 1 μg/ml SP 24 h) is given as “did not have any effect” and the “Effect on SP-mediated degranulation in mast cells” value [3] is given as “fails to inhibit SP-mediated degranulation”.

With substance P [SP] the “Lowest SP concentration leading to clear down-regulation of FcεRI” value ([1]; LAD2 (discussion statement)) was 1 µM, the “Time within which SP reduced IgE receptors” value ([1]; LAD2 (discussion statement)) was no more than 30 min and the “Downregulation of FcεRI expression” value ([1]; LAD2, 1 μg/ml SP, 24 h) was “approximately 30%”. The “Reduction of FcεRI expression” value ([1]; LAD2, 10 μg/ml SP (highest concentration tested), 24 h) was roughly 70%, the “Reduction in FcεRI protein expression compared to untreated cells” value ([1]; LAD2, 10 μg/ml SP, 2 h) was 50% and the “IC50 of SP for downregulation of FcεRI surface expression” value ([1]; LAD2, in the absence of IgE, SP 24 h, flow cytometry, n=3) was 5.2 µg/mL. For the same molecule, the “Effect on expression of FcεRI α, β and γ subunit mRNA” value [4] was “significantly inhibited”, the “Effect on mast cell viability” value [5] was “no effect on mast cell viability” and the “Effect of SP on CysLT production” value ([6]; sensitized with 50 ng/ml IgE) was “significantly inhibited CysLT production”. For the same molecule, the “Effect of SP on CysLT production” value ([6]; sensitized with 100 ng/ml IgE) was “did not significantly affect CysLT production”, the “Effect of SP pretreatment on IgE/anti-IgE-induced CysLT production” value ([6]; LAD2, SP 24 h, sensitized with IgE, activated with anti-IgE 3 h, ELISA, n=3) was “significantly less CysLT” and the “Direct activation of CysLT production” value ([6]; mast cells, SP alone) was “does not activate mast cells to produce cysteinyl leukotrienes”. For the same molecule, the “IgE binding of SP-treated LAD2 vs untreated controls” value [7] was “bound less IgE”.

For vasoactive intestinal peptide [VIP], the “Effect on mast cell viability” value [5] was “no effect on mast cell viability”.

B1: soybean trypsin inhibitor (protein, UniProt P01070 25-205, looked up)
Trypsin inhibitor A: DFVLDNEGNPLENGGTYYILSDITAFGGIRAAPTGNERCPLTVVQSRNELDKGIGTIISSPYRIRFIAEGHPLSLKFDSFAVIMLCVGIPTEWSVVEDLPEGPAVKIGENKDAMDGWFRLERVSDDEFNNYKLVFCPQQAEDDKCGDIGISIDHDDGTRRLVVSKNKPLVVQFQKLDKESL
For B1, the “Effect on SP-mediated downregulation of FcεRI” value ([1]; LAD2, 100 μg/ml SBTI five minutes prior to 1 or 10 μg/ml SP, 24 h) was “did not affect SP-mediated downregulation of FcεRI”, the “Effect on activity of tryptase released by SP activation” value [8] was “able to block the activity of tryptase; also recorded: completely blocked the proteolytic activity of tryptase” and the “Effect on SP-induced degranulation” value ([2]; LAD2, pretreatment before activation with SP, β-hexosaminidase release) was “did not affect LAD2 cell degranulation”.
